# Source: PubChem
# TRPC4 potent – positive allosteric modulators of TRPC4, primary screen, cell-based, mouse TRPC4beta, HEK293 mu-opioid, Fluo-4 calcium; B-score at 10 µM; DAMGO EC20, Fluo-4 Ca2+ flux; active compounds read high; Short transient receptor potential channel 4 (Mus musculus), Q9QUQ5; AID 2227, 2009; 0.42% of 310,000 active;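 active = B-score of calcium response area above 5 SD of library B-scores, with initial fluorescence ratio within 5 SD of library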;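 note: B-score of integrated fluorescence ratio over time as area under calcium response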
# TRPC6 inhibitor – mouse TRPC6 channel inhibitors, primary screen, cell-based, HEK293, membrane potential dye | Short transient receptor potential channel 6 (Mus musculus), Q61143 | ACh-evoked depolarization; active compounds read low | B-score at 10 µM | 1.1% of 310,000 active | AID 2553, 2010;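 active = B-score under library mean minus 3 SD, initial fluorescence not abnormally high, positive integrated signal ratio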;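 note: B-score derived from integrated fluorescence ratio over the kinetic read; more negative B-score means stronger inhibition of depolarization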
# TRPC6 activator – mouse TRPC6 channel activators, primary screen, cell-based, HEK293, membrane potential dye; HEK293-TRPC6 membrane potential dye fluorescence; active compounds read high; 0.13% of 310,000 active; B-score at 10 µM; Short transient receptor potential channel 6 (Mus musculus), Q61143; AID 2550, 2010;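 active = B-score of the integrated fluorescence ratio above library mean plus 3 SD, and starting fluorescence ratio within library mean plus 5 SD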;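 note: higher score means more depolarization so channel activation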
# TRPC4 agonist – activators of mouse TRPC4 channel, primary screen, Fluo4 calcium, HEK293 TRPC4beta/mu-opioid cells; Short transient receptor potential channel 4 (Mus musculus), Q9QUQ5; Fluo4 calcium fluorescence; active compounds read high; B-score at 10 µM; 0.49% of 310,000 active; AID 2237, 2010;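 active = B-score above 5 SD of library B-scores, and initial fluorescence ratio not above library mean plus 5 SD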;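 note: positive B-score marks a calcium rise read as TRPC4 activation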
#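 Incubation: 45 min room-temperature Fluo4 loading, 110 s read / System: HEK293 cells stably co-expressing mouse TRPC4beta and mu-opioid receptor / Signal: Fluo4 fluorescence, kinetic / Control set: buffer (low) and maximal DAMGO (high) / Measure: integrated baseline-normalised fluorescence ratio, converted to per-well B score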
# TRPC4 block – inhibitors of mouse TRPC4 channel, primary screen, Fluo4 calcium, HEK293 TRPC4beta/mu-opioid cells; Short transient receptor potential channel 4 (Mus musculus), Q9QUQ5; DAMGO-evoked Fluo4 calcium flux; active compounds read low; B-score at 10 µM; 0.39% of 300,000 active; AID 2247, 2010;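 active = B-score over 3 SD under the library average, no early fluorescence shift, positive overall ratio signal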
#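 Assay system: HEK293 cells with stable TRPC4beta plus mu-opioid receptor expression. Dosing: single dose. Measured by: Fluo4 Ca2+ flux fluorescence. Also added: DAMGO in two steps, submaximal then maximal. Read-out: B score from integrated Fluo4 fluorescence ratio.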
# * hit, by the source's call; i = inactive. This is a sample that favours compounds with a hit; in the whole collection about 2.3% have one here.
SMILES,TRPC4 potent,TRPC6 inhibitor,TRPC6 activator,TRPC4 agonist,TRPC4 block
O=C(c1cccc(NS(=O)(=O)c2ccc(F)c(F)c2)c1)N1CCN(Cc2ccccc2)CC1,i,i,i,81*,i
CC1(C)CC[C@@]23CC[C@]4(C)[C@@](OC2=O)(C3C1)[C@H]1O[C@H]1C1[C@@]2(C)CC[C@H](O)C(C)(C)C2CC[C@]14C (stereo partly drawn),i,i,i,i,i
CCN(CC)CCN1C(=O)C2C(C(=O)Nc3ccc(C(C)C)cc3)C3C=CC2(O3)C1C(=O)NC1CCCCC1 (stereo not drawn),i,i,i,63*,-6*
COc1cc(OC)c(OC)cc1CCC(C)NCCC(c1ccccc1)c1ccccc1 (stereo not drawn),i,i,i,87*,i
C/C(=N\Nc1ccccn1)c1ccc2c(c1)OCO2,i,i,i,i,i
CNC(=S)N1N=C(c2ccc(C)cc2)CC1c1ccc(OC)cc1 (stereo not drawn),i,i,i,i,i
CCN(CC)CCNCC1C(=O)O[C@@H]2C[C@@]3(C)CCC[C@H](C)C3=C[C@H]12 (stereo partly drawn),11*,i,i,i,i
CCOc1ccccc1N(C(=O)c1snc(C(N)=O)c1N)C(C(=O)NCc1ccccc1)c1ccc(O)cc1 (stereo not drawn),i,i,i,i,-9*
Nc1ccc(Sc2ccccc2)nc1,i,i,i,i,i
CCNC(=S)Nn1cnc2ccccc21,i,i,i,i,i
CCC(Oc1ccccc1)C(=O)Nc1ccc(C)c(S(=O)(=O)N2CCOCC2)c1 (stereo not drawn),i,i,i,i,i
CCN(CC)CCn1c2ccccc2c2nc3ccccc3nc21,i,i,i,i,i
CC(C)OC(=O)c1c(N)n(CCCN2CCOCC2)c2nc3ccccc3nc12,i,i,i,i,i
O=C(N/N=C/c1ccccc1)NC1CCCCC1,i,i,i,i,i
CCCN(CCC)CCCNC(=O)C1CCC(CNS(=O)(=O)c2cccc3nsnc23)CC1 (stereo not drawn),i,i,i,103*,i
CC1CCN(CCOCCOc2ccccc2-c2ccccc2)CC1,i,i,i,i,-6*
CN(C)/C=C1\C(=O)N(c2ccc([N+](=O)[O-])cc2)N=C1c1ccccc1,i,i,i,47*,-6*
Cc1cc(C)c(S(=O)(=O)NC2CCN(Cc3ccccc3)CC2)c(C)c1,i,i,i,i,i
CCCCCCCn1c2c(c(=N)c3c1CCC3)CCCC2,i,-6*,i,i,i
CCCCN(CCCC)/C(N)=N/c1nc(C)cc(C)n1,i,i,i,i,-7*
CC(C)(C)c1nn2cnnc2n(/N=C/c2ccc(O)cc2)c1=O,i,i,i,i,i
C=CCc1cc(Cl)ccc1OCCCn1ccnc1,19*,i,i,i,i
CCOC(=O)C1CCCN(c2cc(=O)n(C3CCCCC3)c(=O)[nH]2)C1 (stereo not drawn),i,i,i,i,i
CCOc1ccc(N(C(=O)Cn2nnc3ccccc32)C(C(=O)NC(C)(C)CC)c2cccn2C)cc1 (stereo not drawn),i,i,i,i,i
COc1cc(O)c(CCC(=O)c2ccc(OC)c(OC)c2)c(OC)c1,i,i,i,i,i
Cc1ccccc1NC(=S)NCC(c1cccnc1)N(C)C (stereo not drawn),i,i,i,136*,i
C=CCN1CC(=O)N2C(c3ccccc3)c3[nH]c4ccccc4c3C[C@H]2C1=O (stereo partly drawn),13*,i,i,i,i
